# PGC1a acetyl inh – modulators of PGC1a acetylation | U2OS PGC1a acetylation, AlphaScreen anti-acetyl-lysine; with virally co-expressed GCN5 acetyltransferase | inhibition, % at 15.6 µM | 0.17% of 350,000 active | AID 651687;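 active = every replicate shows inhibition of at least 40%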;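 also: 0% = neutral control wells and 100% = positive control wells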
# Cneo AK release – Cryptococcus neoformans lysis via adenylate kinase release | 0.2% of 360,000 active | lysis activity, % at 15 µM | AID 651654 | C. neoformans lysis, adenylate kinase release luminescence, 4 h; normalised: neutral wells 0, clomiphene wells 100;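 active = mean lysis activity across replicates of at least 80%, whatever share of replicates individually reach that level; inactive = mean lysis activity below 80%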
#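 Schedule: static 4 h at 37 °C with compound, 1 h detection; system: C. neoformans cells; benchmarks: Clomiphene as positive control; buffer or medium: fresh YPD medium; measure: luminescence rise reflecting yeast cell lysis; measured by: luminescent adenylate kinase detection reagent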
# Vif imaging – inhibitors of HIV Vif | inhibition, % at 7.49 µM | 0.35% of 340,000 active | HEK293T cells, Vif self-association by quenched fluorescence, imaging, 24 h; in the data active = inhibition above about 50%, passing the limit was not always enough
# FGF22 binding – FGF22 (human) thermal shift binding. recombinant FGF22 thermal shift, SYPRO orange fluorescence; percent of sucrose octasulfate shift, DMSO zero. 1.5% of 340,000 active. activity (Tm shift, normalised), % at 9.99 µM. AID 651658;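 active = mean Tm shift, scaled 0 neutral to 100 positive control, at about 1.3% or above, every replicate too, limit read from the data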
# Target sequence (Q9HCT0 whole entry, looked up): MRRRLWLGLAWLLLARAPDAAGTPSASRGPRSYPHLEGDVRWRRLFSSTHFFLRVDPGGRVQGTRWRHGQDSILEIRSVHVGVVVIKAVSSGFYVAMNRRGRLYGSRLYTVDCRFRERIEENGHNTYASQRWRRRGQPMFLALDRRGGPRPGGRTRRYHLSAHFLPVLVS
# PglD inh – inhibitors of Campylobacter jejuni PglD acetyltransferase; purified PglD enzyme, DTNB colorimetric CoA detection; inhibition, % at 12.5 µM; 0.098% of 360,000 active; in the data active = inhibition above about 16%, passing the limit was not always enough
# rRNA inh HTS – selective bacterial rRNA inhibition in E. coli | GFP signal change (wild-type ribosome), % (concentration not given with the values) | E. coli WT GFP vs humanized-ribosome RFP mutants, fluorescence, 24 h; active compounds read low; DMSO median 0, no signal -100 | 1.6% of 350,000 active | AID 720706;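 active = significant combined selectivity score with lowered wild-type GFP, culture density cut under 30%, mutant RFP and density less affected; inactive = any of these conditions unmet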
# Starred values were filed as active, the others as inactive; . = no result given. Only some compounds are listed: those with a hit (about 2.9% of all), similar ones and a draw of the others.
SMILES,PGC1a acetyl inh,Cneo AK release,Vif imaging,FGF22 binding,PglD inh,rRNA inh HTS
C[C@@H]1CN([C@H](C)CO)C(=O)c2cc(C#CC(C)(C)O)cnc2O[C@H]1CN(C)Cc1cncnc1,6,-4,.,0,2,5
O=C(COc1ccccc1F)NNC(=O)c1cccc(-n2cccc2)c1,.,-1,21,0,-3,-44*
Cc1nc2ccc(NC(=O)C3COc4ccccc4O3)cc2s1 (stereo not drawn),-5,.,3,0,.,-15
CCN(CC)Cc1oc(CO)cc(=O)c1O,1,.,0,43*,.,13
O=C(C[C@@H]1CC[C@H]2[C@@H](COC[C@H](O)CN2CC2CCOCC2)O1)NCC1CCCCC1,0,-3,.,0,-1,2
CCNC(=O)C[C@@H]1CC[C@H]2[C@@H](COc3ccc(NC(=O)Nc4ccccc4C)cc3C(=O)N2C)O1,7,-1,.,0,-3,3
CCCC1=[N+](CC(C)=O)CCn2c(C)ccc21,.,.,-7,43*,.,21
CCOc1[nH]n(-c2ccc(Cl)cc2)c(=O)c1C=NCC(=O)OC,.,0,-8,0,5,10
COc1ccc(C2c3ccsc3CCN2C(=O)C(C)(C)C)cc1 (stereo not drawn),-8,.,-4,0,.,-47*
Cc1cc(C(=O)N/N=C/c2ccccc2)c(C)o1,.,0,-5,0,-1,-2
CC(C)NC(=O)Nc1ccc2c(c1)C(=O)N(C)[C@@H]1CC[C@H](CC(=O)NCc3ccc(F)cc3)O[C@H]1CO2,.,2,.,0,-2,3
CC(C)NC(=O)N1CC2(C1)[C@H](c1ccccc1)[C@H](CO)N2C(=O)C1CCCC1,-2,.,.,.,.,3
C[C@@H]1CN([C@H](C)CO)C(=O)c2cc(-c3ccc(F)cc3)cnc2O[C@H]1CN(C)C(=O)Cc1ccccn1,-2,5,.,0,-5,2
Cc1cc(C(=O)N/N=C/C=C/c2ccccc2)c(C)o1,.,.,1,0,.,-25*
CCN1C(=O)C(CC(=O)Nc2ccc(F)cc2)N(CCc2ccc(OC)cc2)C1=S (stereo not drawn),4,.,0,44*,.,-35
O=C1CC[C@@H](O)CCN1CC[C@H](Sc1ccccc1)c1ccccc1,-7,2,-3,0,2,-31*
CC(=O)Nc1ccc2c(c1)CC(=O)N(C)C[C@@H](C)[C@@H](CN(C)C(C)=O)O2,.,.,.,.,.,1
CCCC#Cc1ccc2c(c1)O[C@@H](CN(C)Cc1ccncc1)[C@H](C)CN([C@@H](C)CO)S2(=O)=O,6,-16,.,-1,-2,-42
C[C@H]1CN([C@@H](C)CO)C(=O)c2cc(/C=C/c3ccccc3)cnc2O[C@H]1CN(C)S(=O)(=O)c1cn(C)cn1,-3,-12,.,0,-1,1
NS(=O)(=O)c1ccc(NC(=O)N2c3ccccc3Sc3ccccc32)cc1,-1,.,-2,0,.,-45*
CN(C)CCCNC(=O)C[C@@H]1CC[C@H](NC(=O)Cc2cccnc2)[C@H](CO)O1,1,-6,.,0,0,-1
COc1ccc(NS(=O)(=O)c2cc(NC(=O)CCSc3ccccc3)ccc2OC)cc1,-4,0,-1,.,0,.
Cc1nnc(SCC2=C(C(=O)O)N3C(=O)C(NC(=O)Cn4ncc(Cl)c4C)C3SC2)s1 (stereo not drawn),15,.,4,43*,.,16
CCN(C(=S)Nc1cc(S(=O)(=O)N2CCOCC2)ccc1Cl)c1cccc2ccccc12,.,.,-2,0,.,4
CCSC1=NCCN1S(=O)(=O)c1ccc2ccccc2c1,.,.,9,44*,.,-30*
SMILES,PGC1a acetyl inh,Cneo AK release,Vif imaging,FGF22 binding,PglD inh,rRNA inh HTS
N=c1c2c(n(Cc3cccc(Cl)c3)c3c1CCC3)CCCC2,2,.,-10,0,.,-52*
COCC(=O)Nc1ccc2c(c1)OC[C@@H](C)N(C(=O)CC1CC1)C[C@H](C)[C@H](OC)CN(C)C2=O,1,.,.,0,.,2
O=C(OCc1cn([C@@H]2C[C@H](c3ccccc3)N(Cc3cccs3)C[C@H]2O)nn1)c1ccccc1,.,1,-1,44*,-4,9
Cc1ccc([N+](=O)[O-])cc1N,.,.,0,43*,.,15
Nc1nc(SCC(=O)Nc2ccc(Oc3ccccc3)cc2)n[nH]1,-10,-6,-15,.,-6,.
COCCN(Cc1cc2cc(C)ccc2n2nnnc12)C(=S)Nc1ccc(C)cc1,-16,.,6,1,.,20
O=C(CCCN1C(=O)C(c2ccccc2)Oc2cccnc21)Nc1cccc(F)c1 (stereo not drawn),3,1,-1,0,3,-27*
CCNC(=O)C[C@@H]1CC[C@@H]2[C@H](COc3ccc(NC(=O)Nc4ccccc4C)cc3C(=O)N2C)O1,10,0,.,0,-4,0
Cc1nn(Cc2c(Cl)cccc2Cl)c(C)c1NC(=O)c1cnn2c(C(F)F)cc(-c3ccccc3)nc12,1,-2,104*,.,-2,.
NC(=O)c1nnsc1Sc1c(C(N)=O)nnn1-c1cccc(N)c1,-28,.,2,0,.,-27*
CC(C)C[C@H](NC(=O)N1CCn2c1nc1ccccc12)C(=O)N1CCCCC1,0,0,-2,0,1,-3
C[C@@H]1CN([C@H](C)CO)C(=O)c2cccc(NC(=O)Nc3ccc(C(F)(F)F)cc3)c2O[C@@H]1CN(C)C(=O)Nc1ccc(F)cc1,-10,.,.,0,.,-1
CC(NC(=O)COc1ccc(N(C)S(=O)(=O)c2ccccc2)cc1)c1ccccc1 (stereo not drawn),-20,-8,2,43*,1,-14
COCCNC(=S)N(Cc1cc2cc(C)ccc2n2nnnc12)C1CCCC1,5,-1,-4,43*,7,6
CN(CC(=O)Nc1ccccc1Cl)C(=O)c1cccc(S(=O)(=O)N2CCN(c3ccc(F)cc3)CC2)c1,.,-1,-10,0,-1,-25*
Cc1ccc(CN2CCN(Cc3cn(C)nc3C)CC2CCO)o1 (stereo not drawn),.,.,-3,43*,.,13
Cc1nn2c(NCCCn3ccnc3)cc(C(C)C)nc2c1-c1ccccc1,.,.,-12,0,.,-45*
C[C@H](O)C#Cc1ccc([C@H]2[C@H](CO)N3CCCCN(CC4CCOCC4)C[C@@H]23)cc1,4,98*,.,0,2,7
CCCC#Cc1cnc2c(c1)C(=O)N([C@H](C)CO)C[C@H](C)[C@H](CN(C)C(=O)CCN1CCCCC1)O2,-4,3,.,0,0,.
O=[N+]([O-])c1ccccc1/C=N/n1c(-c2ccccc2)n[nH]c1=S,3,1,-3,0,4,7
CCOC(=O)NN1C(=O)c2ccccc2NC1c1ccc(OC)c(OC)c1 (stereo not drawn),5,-1,8,43*,7,19
